In ChEMBL document CHEMBL1121406, “Synthesis, in vitro opiate activity, and intramolecular tyrosine--tryptophan distances of [4-tryptophan]enkephalin analogues. A reassessment of conformational models of enkephalin in solution” (1980):
Peptide text beside a SMILES is read from it.

Organism: Cavia porcellus
Test: Relative narcotic agonistic activity was performed by inhibition of electrically evoked contractions compared with [Met5]-enkephalin (100%) in guinea pig ileum
Type: functional
Set-up: scale not given: the % may be the effect or the level left
Outline: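 Isolated guinea pig ileum; inhibition of electrically evoked contractions as agonist read-out. Single pulses of 4-ms duration at 3 to 6 V; isometric contractions recorded. Potency expressed relative to [Met5]enkephalin taken as 100%.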

SMILES | Activity [%]
COc1ccc(C[C@H](N)C(=O)NCC(=O)NCC(=O)N[C@@H](Cc2ccccc2)C(=O)N[C@@H](CCSC)C(=O)O)cc1 | 2
CC(C)C[C@H](NC(=O)[C@H](Cc1c[nH]c2ccccc12)NC(=O)CNC(=O)CNC(=O)[C@@H](N)Cc1ccc(O)cc1)C(=O)O | 10
CC(C)C[C@H](NC(=O)[C@H](Cc1ccccc1)NC(=O)CNC(=O)CNC(=O)[C@@H](N)Cc1ccc(O)cc1)C(=O)O [ENKEPHALIN] | 24
CSCC[C@H](NC(=O)[C@H](Cc1c[nH]c2ccccc12)NC(=O)CNC(=O)CNC(=O)[C@@H](N)Cc1ccc(O)cc1)C(=O)O (H-YGGWM-OH) | 27
COc1ccc(C[C@H](N)C(=O)NCC(=O)NCC(=O)N[C@@H](Cc2c[nH]c3ccccc23)C(=O)N[C@@H](CCSC)C(=O)O)cc1 | 0.5
N[C@@H](Cc1ccc(O)cc1)C(=O)NCC(=O)NCC(=O)N[C@@H](Cc1ccccc1)C(=O)N1CCC[C@H]1C(=O)O | 1
CSCC[C@H](NC(=O)[C@H](Cc1c[nH]c2ccccc12)N(C)C(=O)CNC(=O)CNC(=O)[C@@H](N)Cc1ccc(O)cc1)C(=O)O | 39
CC(C)C[C@@H](C(=O)O)N(C)C(=O)[C@H](Cc1c[nH]c2ccccc12)NC(=O)CNC(=O)CNC(=O)[C@@H](N)Cc1ccc(O)cc1 | 4
CC(C)C[C@@H](C(=O)O)N(C)C(=O)[C@H](Cc1ccccc1)NC(=O)CNC(=O)CNC(=O)[C@@H](N)Cc1ccc(O)cc1 | 70
CSCC[C@H](NC(=O)[C@H](Cc1ccccc1)NC(=O)CNC(=O)CNC(=O)[C@@H](N)Cc1ccc(O)cc1)C(=O)O | 100
N[C@@H](Cc1ccc(O)cc1)C(=O)NCC(=O)NCC(=O)N[C@@H](Cc1c[nH]c2ccccc12)C(=O)N1CCC[C@H]1C(=O)O | 1
